Assay outcomes (PubChem BioAssay)
An excerpt weighted towards active compounds, which were near 2% of everything screened.
E-sel inducer: E-selectin induction on HUVECs; P16581; actives 0.37% (n = 260,000); HUVEC E-selectin immunofluorescence imaging; normalized: neutral wells 0, TNF-alpha wells 100; AID 686992; activation, % at 7.58 µM;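 active = mean E-selectin-positive cell signal at least 10% of the positive control, reached in at least 60% of replicates, without over 20% cell loss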
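Read-out: % PE-positive cells | Test system: HUVEC | Doses: One compound dose added by pin transfer | Buffer or medium: EGM-2 over gelatin coat | Signal: Immunofluorescence imaging | Benchmarks: TNF-alpha, DMSO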
RAD54 inh: blocks human RAD54 Holliday junction branch migration; Q92698; FAM/BHQ fluorescence; inhibition, % at 10.4 µM; actives 0.14% (n = 360,000); AID 602329;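 active = mean normalized replicate activity at least 40 and at least half of replicates scoring 40 or more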;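 also: inhibitors cause a drop in the FAM fluorescence signal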
Xi reactivation: reactivates the inactive X chromosome in mouse fibroblasts. XiGFP mouse fibroblasts, % GFP-positive cells imaging, 3 d; cells co-treated with 5-aza-dC sensitizer; scaled so ellipticine positive control = 100%. activation, % at 7.58 µM. actives 0.055% (n = 360,000). AID 743238;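 active = mean normalized replicate activation at least 10% and every replicate at or above 10%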
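System: XiGFP fibroblasts, SV40-immortalized. Medium: DMEM plus 5-aza-dC sensitizer. Doses: single point. Timing: 3 d treatment, 15 min room-temperature fixation. Control set: ellipticine 6 µM.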
RAD52 anneal inh: blocks human RAD52 DNA annealing; AID 651710; recombinant RAD52 DNA annealing, FRET fluorescence; actives 0.46% (n = 360,000); inhibition, % at 18.7 µM;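 active = every replicate showing at least 50% inhibition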
Target sequence (P43351 whole entry, looked up): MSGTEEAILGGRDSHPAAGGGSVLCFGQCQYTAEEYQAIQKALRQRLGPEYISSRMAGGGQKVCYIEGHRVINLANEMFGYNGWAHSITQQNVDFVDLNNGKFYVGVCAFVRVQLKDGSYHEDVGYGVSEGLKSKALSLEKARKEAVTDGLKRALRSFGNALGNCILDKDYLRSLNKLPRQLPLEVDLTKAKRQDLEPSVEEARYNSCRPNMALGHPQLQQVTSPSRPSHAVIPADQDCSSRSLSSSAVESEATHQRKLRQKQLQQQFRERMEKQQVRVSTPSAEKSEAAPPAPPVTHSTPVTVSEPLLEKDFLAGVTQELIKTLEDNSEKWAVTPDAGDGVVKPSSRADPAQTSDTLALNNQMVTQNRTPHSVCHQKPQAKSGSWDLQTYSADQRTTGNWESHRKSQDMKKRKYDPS
rRNA inh HTS: inhibitors of bacterial rRNA selective over humanized ribosomes. E. coli WT GFP vs humanized-ribosome RFP mutants, fluorescence, 24 h; hits give low values; DMSO median 0, no signal -100. GFP signal change (wild-type ribosome), % (no concentration beside the values). actives 1.6% (n = 350,000);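 active = significant combined selectivity score with lowered wild-type GFP, culture density cut under 30%, mutant RFP and density less affected; inactive = any of these conditions unmet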
PglD DTNB: PglD (C. jejuni) enzyme inhibition. purified PglD enzyme, DTNB colorimetric CoA detection. inhibition, % at 12.5 µM. actives 0.098% (n = 360,000). AID 602405; in the data active = inhibition above about 16%, passing the limit was not always enough
A number is an active result; - = inactive; ? = inconclusive; . = not tested or not shown.

SMILES | E-sel inducer | RAD54 inh | Xi reactivation | RAD52 anneal inh | rRNA inh HTS | PglD DTNB
COc1ccc(N2C(=O)C(CC(=O)Nc3ccc(Cl)cc3)N(NC(=O)c3cccc(F)c3)C2=S)cc1 (stereo unspecified) | - | - | - | - | -17 | -
O=C(O)CC1(CC(=O)Nc2ccc(F)c(Cl)c2)CCCCC1 | - | - | - | - | -23 | -
COc1ccc(C(=O)Nc2ccc3[nH]ccc3c2)cc1OC | . | - | - | - | - | -
CCn1c(=S)sc2c(=O)n(CC(=O)Nc3ccc(Cl)cc3)c(C)nc21 | - | - | - | - | -20 | -
O=C1CN(S(=O)(=O)c2ccccc2)C[C@H]2[C@@H](c3ccc(C4=CCCC4)cc3)[C@H](CO)N12 | - | . | - | - | - | .
CCNC(=O)C[C@@H]1CC[C@@H]2[C@H](COc3ccc(NC(=O)c4ccc(F)cc4)cc3C(=O)N2C)O1 | - | - | - | - | - | -
Cc1cccc(N2C(=O)C(O)=C(C(=O)c3cccs3)C2c2ccc(Cl)cc2)n1 (stereo unspecified) | - | . | - | - | -33.8 | .
Cc1noc(C)c1NC(=O)Nc1ccc2c(c1)C(=O)N([C@@H](C)CO)C[C@H](C)[C@@H](CN(C)S(C)(=O)=O)OCCCC[C@@H](C)O2 | - | ? | - | - | - | -
C[n+]1ccc(C(=O)N/N=C/c2ccco2)cc1 | 139 | - | - | - | - | -
CC=Cc1ccc2n(c1=O)C[C@H]1[C@H](CO)[C@@H](C(=O)NCC(F)(F)F)[C@@H]2N1C(=O)C1CCCCC1 (mixture of isomers) | - | - | - | - | - | -
NC(=O)C1(C(=O)O)OC1(c1ccc(Cl)cc1)c1ccccc1Cl (stereo unspecified) | - | - | - | - | - | -
CCn1c(=O)c2cc(C(=O)NCC(OC)OC)sc2c2ccccc21 | 66 | - | - | - | - | -
COc1ccc(S(=O)(=O)Nc2ccc3c(c2)C(=O)N([C@H](C)CO)C[C@@H](C)[C@H](CN(C)Cc2ccc(Cl)c(Cl)c2)OCCCC[C@@H](C)O3)cc1 | - | - | - | . | - | -
COc1ccc(C2C(C(=O)c3cccs3)=C(O)C(=O)N2c2cccc(C)n2)cc1 (stereo unspecified) | - | . | - | - | -18.1 | .
CN(C)c1ccc([C@@H]2[C@@H]([N+](=O)[O-])[C@H]3C=Cc4ccccc4N3[C@H]2C(=O)c2ccc(Cl)cc2)cc1 | . | - | - | - | -28 | -
CCOC(=O)C1(CC2CCCCO2)CCN(C(=O)Nc2ccc3c(c2)OCO3)CC1 (stereo unspecified) | . | . | - | - | - | .
O=C(Nc1ccc(F)cc1)N1CCCCN2[C@H](CO)[C@@H](c3ccc(-c4ccccc4F)cc3)[C@H]2C1 | . | - | . | 53 | . | -
NC(=O)c1cc(C(=O)c2ccc(Cl)cc2)c[nH]1 | . | . | - | - | -23.5 | .
Cc1ccccc1-c1ccccc1[C@H]1[C@@H](C#N)N(C(=O)c2cccc(F)c2)[C@H]1CO | - | . | - | - | - | .
C[C@@H]1CN([C@H](C)CO)C(=O)c2cc(NS(=O)(=O)c3ccccc3)ccc2O[C@@H](C)CCCCO[C@@H]1CN(C)Cc1ccc(C(=O)O)cc1 | - | - | - | . | - | -
C[C@@H]1CCCCO[C@@H](CN(C)C(=O)Nc2cccc3ccccc23)[C@H](C)CN([C@H](C)CO)C(=O)c2cc(NC(=O)CCCN(C)C)ccc2O1 | - | - | - | - | - | -
COc1ccc(CN(C)C[C@@H]2Oc3ccc(NC(=O)c4ccncc4)cc3C(=O)N([C@H](C)CO)C[C@H]2C)cc1 | 93 | - | - | - | - | -
O=C(Nc1ccc(OCCO)cc1)c1csc([C@@H]2O[C@H](CO)[C@H](O)[C@H](O)[C@H]2O)n1 | - | - | - | - | - | -
COc1ccc(CN(C)C[C@H]2Oc3ccc(NC(=O)Nc4ccc(C(F)(F)F)cc4)cc3CC(=O)N([C@@H](C)CO)C[C@H]2C)cc1 | - | - | - | - | - | -
Nc1c2c(nc3sc4c(c13)CCCCC4)CCCCC2 | . | - | - | - | - | -
SMILES | E-sel inducer | RAD54 inh | Xi reactivation | RAD52 anneal inh | rRNA inh HTS | PglD DTNB
O=C(NCC[C@@H]1CC[C@H](NS(=O)(=O)c2cccc(F)c2)[C@@H](CO)O1)C1CCC1 | - | - | - | - | - | -
COc1cccc(Nc2nc(NCCO)nc(N3CCCC3)n2)c1 | - | - | - | - | -24.9 | -
C[C@@H]1CN([C@H](C)CO)C(=O)c2cc(NC(=O)c3ccccc3)ccc2O[C@@H](C)CCCCO[C@H]1CN(C)C(=O)Cc1ccccc1 | . | - | - | - | - | -
COc1ccc(/C=N/NC(=O)CCSc2nc3ccccc3s2)cc1 | . | . | - | - | -25.6 | .
Brc1ccccc1C1Cc2nnccc2CN1 (stereo unspecified) | - | . | - | - | -36.3 | .
Oc1cccc(/C=N/N(Cc2ccccc2)c2ccccc2)c1 | - | . | - | - | -42 | .
C[C@H](CO)N1C[C@H](C)[C@@H](CN(C)Cc2ccc(Cl)c(Cl)c2)Oc2ccc(NC(=O)Nc3cccc4ccccc34)cc2CC1=O | - | - | - | 53.5 | - | -
COc1ccc(OC)c(C(=O)Nc2ccc3[nH]ccc3c2)c1 | - | . | - | - | -23 | .
O=C(Nc1cccc(C(=O)O)c1)/C(=C\C=C\c1ccccc1)NC(=O)c1ccccc1 | . | . | - | - | -19.4 | .
CNC[C@H]1Oc2c(NS(C)(=O)=O)cccc2C(=O)N(C)C[C@@H]1C | . | . | - | . | - | .
COc1ccc(C2C(C(=O)c3cccs3)=C(O)C(=O)N2c2cccc(C)n2)cc1OC (stereo unspecified) | . | . | - | - | . | .
O=C1Oc2ccccc2C(=O)/C1=C/N1CCN(c2ccccc2F)CC1 | - | . | - | - | -30 | .
CCOc1ccc2nc(NC(=O)C3CCCO3)sc2c1 (stereo unspecified) | - | - | - | - | - | -
CC1=NN(c2ccccc2)C(=O)C1N=Nc1ccc(N)cc1 (stereo unspecified) | . | - | . | . | . | -
O=C(Nc1ccc(Cl)c(Cl)c1)c1ccncc1 | . | - | . | . | . | -
O=C(c1cccc(F)c1)N1CCCCN2[C@@H](CO)[C@@H](c3ccc(-c4ccc(F)cc4)cc3)[C@@H]2C1 | . | - | . | 53 | . | -
CO[C@@H]1CN(C)C(=O)c2ccc(NC(=O)C3CCC3)cc2OC[C@H](C)N(C)C[C@H]1C | - | - | - | - | - | -
NC(=O)COC(=O)CSc1cccc2cccc(Cl)c12 | - | . | - | - | -29 | .
Cc1[nH]c2ccccc2c1CN1CCN(c2ccccn2)CC1 | - | - | - | - | - | -
Cc1ccccc1C(=O)N[C@H](C(=O)N1CCC[C@H]1C(=O)NCc1ccccc1)c1ccccc1 | - | . | - | - | - | .
COC(=O)c1cccc(NC(=S)Nc2ccccc2Cl)c1 | - | - | - | - | - | -
COC(=O)C1=C(C)NC(=S)NC1/C=C/c1ccccc1 (stereo unspecified) | - | - | - | - | - | -
COc1ccc(NC(=O)N2[C@@H]3CNC[C@H]2C3c2ccc(/C=C/c3ccccc3)cc2)cc1 (stereo partly specified) | - | . | - | 55 | - | .
Oc1ccccc1C=NCCN=Cc1ccccc1O | - | . | . | - | - | .
COC(=O)c1sc2nc(SCC(=O)N(C)c3ccccc3)n(N)c(=O)c2c1C | 154.0 | . | - | - | - | .
